# Compounds with a hit are over-represented: about 1.1% of the library has one in this group of screens.
# CAL PDZ FP-1: untagged CAL PDZ binding inhibitors, primary screen, biochemical, fluorescence polarization, HTS | AID 602252, 2012 | purified CAL PDZ, TMR-peptide fluorescence polarization, 1 h | 300,000 tested, 0.92% active | inhibition, % at 24.9 µM | Golgi-associated PDZ and coiled-coil motif-containing protein (Homo sapiens), Q9HD26;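 active means mean inhibition of at least 30% with at least half of replicates also reaching 30%; inconclusive means no clear call, values can overlap the other calls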;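 further: 0% = DMSO neutral control and 100% = excess unlabeled competitor peptide PRC23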
# miR122 inh: miR-122 Renilla sensor signal increase in Huh7, primary screen, miR-122 inhibitor project, cell-based, single point, plate reader; Huh7 miR-122 Renilla luciferase sensor, 48 h; neutral wells = 0, positive control = 100; activation (reporter increase), % at 12.5 µM; 340,000 tested, 0.3% active; AID 602342, 2012;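 active means mean replicate activation score at least 90 and every replicate individually at or above 90; inconclusive means only one of the two criteria met; inactive means neither criterion met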;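 further: higher luciferase means less miR-122 activity so hits act as miR-122 inhibitors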
# LANA DNA inh: inhibitors of KSHV C-LANA binding to DNA, primary screen, biochemical, fluorescence polarization, FAM-LBS DNA, MBP-C-LANA, single point; 340,000 tested, 0.078% active; inhibition, % at 9 µM; AID 504423, 2011;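 active means highest replicate inhibition at or above 60% at 9 µM, even if other replicates fall short; inactive means all replicates below 60% inhibition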;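 further: 0% = neutral control wells and 100% = 4 µM acridine orange control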
# Keap1 Nrf2 FP: Keap1-Nrf2 protein-protein interaction inhibitors, primary screen, biochemical, fluorescence polarization, single point; Kelch-like ECH-associated protein 1 (Homo sapiens), Q14145; Keap1 Kelch-Nrf2 peptide fluorescence polarization, 1536-well; inhibition, % at 9.4 µM; 340,000 tested, 0.15% active; AID 504523, 2011; in the data active means inhibition above about 12%; inconclusive means no clear call, values can overlap the other calls; inactive means below about 7.3%;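 further: human Keap1 Kelch domain with fluorescein labeled Nrf2 9mer peptide probe; 0% = neutral control wells and 100% = peptide positive control; higher means more block of Keap1 binding to Nrf2 peptide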
# Target sequence (Q14145 whole entry, looked up, the tested form may be a part): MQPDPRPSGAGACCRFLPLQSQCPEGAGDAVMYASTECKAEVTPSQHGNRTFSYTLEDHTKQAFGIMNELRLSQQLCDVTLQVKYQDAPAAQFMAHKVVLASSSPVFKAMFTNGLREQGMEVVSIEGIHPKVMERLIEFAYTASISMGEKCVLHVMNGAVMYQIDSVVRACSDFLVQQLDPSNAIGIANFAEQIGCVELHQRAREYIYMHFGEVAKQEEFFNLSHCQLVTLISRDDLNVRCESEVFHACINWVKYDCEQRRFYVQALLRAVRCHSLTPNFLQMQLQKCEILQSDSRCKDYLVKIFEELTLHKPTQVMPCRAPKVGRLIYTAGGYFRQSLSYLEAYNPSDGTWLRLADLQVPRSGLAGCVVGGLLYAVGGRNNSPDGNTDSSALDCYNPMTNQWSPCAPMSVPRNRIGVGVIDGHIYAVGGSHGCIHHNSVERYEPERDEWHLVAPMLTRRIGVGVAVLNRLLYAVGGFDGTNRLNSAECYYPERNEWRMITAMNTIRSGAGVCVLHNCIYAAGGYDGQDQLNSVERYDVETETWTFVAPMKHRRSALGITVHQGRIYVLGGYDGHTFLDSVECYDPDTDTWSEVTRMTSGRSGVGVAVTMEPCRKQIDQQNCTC
# CAL PDZ FP-2: CAL PDZ peptide-binding inhibitors, primary screen, biochemical, fluorescence polarization, Cer-tagged CAL PDZ, HTS. Golgi-associated PDZ and coiled-coil motif-containing protein (Homo sapiens), Q9HD26. purified CAL PDZ, TMR-peptide fluorescence polarization, 1 h. inhibition, % at 20 µM. 330,000 tested, 0.02% active;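 active means highest replicate inhibition of at least 40%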;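 further: plate controls were DMSO neutral control wells for no effect and unlabeled competitor peptide control wells for full effect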
#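 Test system: purified CerCALP PDZ construct; Compound dosing: one concentration, 20 µM compound; Also added: TMR-labelled reporter peptide T*-PRC34 bound in PDZ groove; Read-out: inhibition from polarization loss; Controls: unlabelled peptide and DMSO controls; Signal: FP readout, S and P plane fluorescence; Incubation: 1 h at RT.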
# * hit, by the source's call; ? = inconclusive; · = no result shown; + = active, no number; [ ] = another dose, or the depositor's remark.
SMILES,CAL PDZ FP-1,miR122 inh,LANA DNA inh,Keap1 Nrf2 FP,CAL PDZ FP-2
C/C=C/c1ccc2c(c1)O[C@H](CN(C)C(C)=O)[C@@H](C)CN([C@@H](C)CO)S2(=O)=O,·,5[16.7 µM],·,·,·
Cc1ccccc1NC(=O)c1nc(S(C)(=O)=O)ncc1Cl,86*,-6,2,-1,10
CCOC(=O)C1CCN(c2nc(-c3ccccc3)nc3c2oc2ccccc23)CC1,-16,-7,-3,-1,0
C[C@H]1CN([C@@H](C)CO)C(=O)c2cc(-c3cncnc3)cnc2O[C@@H]1CN(C)C(=O)Cc1cccnc1,·,-1[16.7 µM],·,·,·
O=C(CN1CCN(C(=O)C2CCCO2)CC1)Nc1ccc(Cl)cc1 (configuration not stated),33*,-2,0,0,-1
CCC1=Nc2cc(C(=O)NCc3ccco3)ccc2Sc2ccc(C)cc21,·,119*,-2,3,-1
O=C(NNc1cc(N2CCCC2)nc(N2CCCC2)n1)c1ccc([N+](=O)[O-])cc1,30*,·,0,1,-2
COc1ccc(Br)cc1CN(C)C(=O)c1ccncc1,+,·,1,3,0
CCOc1cc(N2CCOCC2)c(OCC)cc1NC(=O)CN1CCCC1,94*,·,1,4,-1
Cc1noc(C)c1S(=O)(=O)N(C)C[C@H]1OCCCC[C@@H](C)Oc2ccc(NC(=O)NC3CCCCC3)cc2C(=O)N([C@H](C)CO)C[C@@H]1C,·,11[16.7 µM],·,·,·
C[C@H]1CCCCO[C@H](CN(C)S(=O)(=O)c2ccc(Cl)cc2)[C@@H](C)CN([C@@H](C)CO)C(=O)c2cc(NC(=O)Nc3cccc4ccccc34)ccc2O1,·,0[16.7 µM],·,·,·
COc1ccc(N(Cc2cc3cc(OC)ccc3[nH]c2=O)C(=O)C2CCCO2)cc1 (configuration not stated),·,-2,0,0,-1
Cc1ccc(S(=O)(=O)Nc2ccc3nc(N)sc3c2)cc1,9,268*,0,-3,-3
COc1ccc(OC)c(S(=O)(=O)N/N=C\c2ccc3c(c2)OCO3)c1,-4,105*,-1,-1,-2
O=C(CSc1nc2ncccc2[nH]1)NCc1ccco1,59*,-1,1,-1,-1
Cc1c(NC(=O)NC2CCCCC2)cccc1[N+](=O)[O-],·,157*,1,1,0
CCCC(=O)Nc1ccc2c(c1)C(=O)N(C)[C@@H]1CC[C@@H](CC(=O)N3CCc4ccccc4C3)O[C@@H]1CO2,·,4[16.7 µM],·,·,·
CC#CC[N+](C)(C)CC(=O)c1ccccc1,-11,2,-1,-9,-3
Cc1ccc(S(=O)(=O)N=Nc2c(O)[nH]c3ccccc23)cc1,32*,10,-2,-6,-1
Cc1cccc(N(O)C(=O)Nc2cccc(Cl)c2)c1,31*,-2,4,-2,-1
O=C(Nc1cccc([N+](=O)[O-])c1)c1cc(S(=O)(=O)Nc2ccccn2)ccc1Cl,44*,8,-3,0,0
C[C@H](CO)N1C[C@H](C)[C@H](CN(C)C(=O)Cc2ccccn2)Oc2ncc(-c3ccc(F)cc3)cc2C1=O,·,-10[16.7 µM],·,·,·
C[C@H]1CN([C@@H](C)CO)C(=O)c2cc(C3=CCCCC3)cnc2O[C@H]1CN(C)C(=O)c1ccncc1,·,-6[16.7 µM],·,·,·
C[C@H]1CN([C@@H](C)CO)C(=O)c2cc(NC(=O)Nc3ccc4c(c3)OCO4)ccc2O[C@H]1CN(C)Cc1ccc(-c2ccccc2)cc1,·,-10[16.7 µM],·,·,·
CC(C)(C)CC(=O)NC(=S)Nc1ccccc1[N+](=O)[O-],101*,·,-1,-3,0
Cc1ccc(S(=O)(=O)N(C)C[C@@H]2OCCCC[C@H](C)Oc3ccc(NS(=O)(=O)c4c(C)noc4C)cc3C(=O)N([C@@H](C)CO)C[C@@H]2C)cc1,·,-8[16.7 µM],·,·,·
Cc1noc(C)c1NC(=O)N(C)C[C@@H]1OCCCC[C@@H](C)Oc2ccc(NC(=O)Nc3ccccc3)cc2C(=O)N([C@@H](C)CO)C[C@@H]1C,·,14[16.7 µM],·,·,·
C[C@H]1CN([C@@H](C)CO)C(=O)CCCn2cc(nn2)CO[C@H]1CN(C)C(=O)Nc1ccc(N2CCN(C)CC2)cc1,·,-5[16.7 µM],·,·,·
